Test results as given in ChEMBL document CHEMBL2169882, “Exploration of novel 3-substituted azetidine derivatives as triple reuptake inhibitors” (J Med Chem, 2012).
The source made the active and inactive calls. The calls are words filed in the database; no cut-off is given here.

Assays:
[1] = target: T1, Sodium-dependent serotonin transporter (Homo sapiens, UniProt P31645); settings: HEK293, at 0.1 µM
Target sequence in this assay (P31645 whole entry, looked up): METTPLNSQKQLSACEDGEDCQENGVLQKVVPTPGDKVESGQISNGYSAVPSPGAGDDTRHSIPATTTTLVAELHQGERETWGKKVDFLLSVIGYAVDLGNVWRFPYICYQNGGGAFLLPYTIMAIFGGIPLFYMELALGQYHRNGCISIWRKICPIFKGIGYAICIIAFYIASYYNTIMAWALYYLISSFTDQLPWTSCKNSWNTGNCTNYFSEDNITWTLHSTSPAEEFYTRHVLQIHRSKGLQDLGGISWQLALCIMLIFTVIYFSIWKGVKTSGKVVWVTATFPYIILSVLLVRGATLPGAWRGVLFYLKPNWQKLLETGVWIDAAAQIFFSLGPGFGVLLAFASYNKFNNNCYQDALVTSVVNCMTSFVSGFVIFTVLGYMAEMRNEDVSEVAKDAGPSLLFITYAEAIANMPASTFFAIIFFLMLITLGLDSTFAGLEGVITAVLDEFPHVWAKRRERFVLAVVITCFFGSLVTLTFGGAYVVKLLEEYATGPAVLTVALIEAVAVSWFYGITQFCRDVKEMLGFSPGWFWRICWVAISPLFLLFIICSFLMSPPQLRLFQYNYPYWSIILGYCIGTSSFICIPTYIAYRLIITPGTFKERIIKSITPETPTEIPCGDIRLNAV

[2] = target: T2, Sodium-dependent dopamine transporter (Homo sapiens, UniProt Q01959); settings: HEK293, at 0.1 µM
[3] = target: T3, Sodium-dependent noradrenaline transporter (Homo sapiens, UniProt P23975); settings: HEK293, at 0.1 µM
[4] = target: T1, Sodium-dependent serotonin transporter; type: cell-based, HEK293
Target sequence in this assay (P31645 whole entry): as the sequence (P31645 whole entry, looked up) above

[5] = target: T2, Sodium-dependent dopamine transporter; type: cell-based, HEK293
[6] = target: T3, Sodium-dependent noradrenaline transporter; type: cell-based, HEK293
CYP2D6 = CYP2D6 (Homo sapiens, UniProt P10635); assay: Inhibition of human recombinant CYP2D6 at 10 uM after 5 mins by fluorescence assay
Outline: (§1)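 Single-point screen at 10 μM against human CYP2D6 or CYP3A4, using a VIVID CYP enzyme kit. Results were expressed as percentage inhibition.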

CYP3A4 = CYP3A4 (Homo sapiens, UniProt P08684); assay: Inhibition of human recombinant CYP3A4 at 10 uM after 5 mins by fluorescence assay
Outline: as §1

Mus musculus [7] = assay: Antidepressant activity in ICR mouse assessed as reduction in immobility time at 10 mg/kg, iv after 0.5 hrs by forced swimming test; type: functional, organism-based; design: dose 10 mg/kg
Outline: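 ICR mice; forced swimming test following Porsolt's method. Intravenous dosing 0.5 h before the test at 2.5, 5.0 and 10.0 mg/kg. Read-out was immobility time, compared with vehicle-treated mice.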

[8] = Terminal half life in Sprague-Dawley rat at 1 mg/kg, iv; type: ADME, organism-based; design: dose 1 mg/kg, route intravenous; settings: in vivo, read-out: beta t1/2 (converted)
Rattus norvegicus [9] = assay: AUC (infinity) in Sprague-Dawley rat at 1 mg/kg, iv; type: ADME, organism-based, Plasma; design: time infinity, dose 1 mg/kg, route intravenous; settings: in vivo
Rattus norvegicus [10] = assay: Oral bioavailability in Sprague-Dawley rat at 2 mg/kg; type: ADME, organism-based; settings: in vivo
[11] = AUC (all) in Sprague-Dawley rat at 1 mg/kg, iv; type: ADME, organism-based; design: dose 1 mg/kg, route intravenous; settings: plasma
[12] = Apparent oral clearance in Sprague-Dawley rat at 2 mg/kg, po; type: ADME, organism-based; design: dose 2 mg/kg, route oral; settings: in vivo
[13] = Apparent volume of distribution during terminal phase in Sprague-Dawley rat at 2 mg/kg, po; type: ADME, organism-based; design: dose 2 mg/kg, route oral; settings: in vivo, read-out: Vz/F
[14] = Cmax in Sprague-Dawley rat at 2 mg/kg, po; type: ADME, organism-based; design: dose 2 mg/kg, route oral; settings: in vivo
[15] = Tmax in Sprague-Dawley rat at 2 mg/kg, po; type: ADME, organism-based; design: dose 2 mg/kg, route oral; settings: in vivo
Rattus norvegicus [16] = assay: AUC (infinity) in Sprague-Dawley rat at 2 mg/kg, po; type: ADME, organism-based, Plasma; design: time infinity, dose 2 mg/kg, route oral; settings: in vivo
Rattus norvegicus [17] = assay: Apparent volume of distribution during terminal phase in Sprague-Dawley rat at 1 mg/kg, iv; type: ADME, organism-based; design: dose 1 mg/kg, route intravenous; settings: in vivo
[18] = Mean residence time ( 0 to t ) in Sprague-Dawley rat at 1 mg/kg, iv; type: ADME, organism-based; design: dose 1 mg/kg, route intravenous; settings: in vivo
Mus musculus [19] = assay: Antidepressant activity in po dosed ICR mouse assessed as reduction in immobility time dosed 0.5 hrs before forced swimming test; type: functional, organism-based
Outline: (§2)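 ICR mice were tested in the Porsolt forced swimming test with a 30 min pretreatment. Doses were 2.5, 5.0 and 10.0 mg/kg IV or 10, 20 and 40 mg/kg PO. Read-out was immobility time, compared with vehicle. Venlafaxine was the positive control.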

[20] = Terminal half life in Sprague-Dawley rat at 2 mg/kg, po; type: ADME, organism-based; design: dose 2 mg/kg, route oral; settings: in vivo, read-out: beta t1/2 (converted)
Liver microsomes = assay: Stability in human liver microsomes assessed as compound remaining at 1 uM after 0.5 hrs by BD Gentest assay; type: ADME, Microsome
[21] = Mean residence time ( 0 to t ) in Sprague-Dawley rat at 2 mg/kg, po; type: ADME, organism-based; design: dose 2 mg/kg, route oral; settings: in vivo
[22] = Cmax in Sprague-Dawley rat at 1 mg/kg, iv; type: ADME, organism-based; design: dose 1 mg/kg, route intravenous; settings: in vivo
Mus musculus [23] = assay: Antidepressant activity in iv dosed ICR mouse assessed as reduction in immobility time dosed 0.5 hrs before forced swimming test; type: functional, organism-based
Outline: as §2

[24] = Apparent oral clearance in Sprague-Dawley rat at 1 mg/kg, iv; type: ADME, organism-based; design: dose 1 mg/kg; settings: in vivo
[25] = Ratio of drug level from brain to plasma in ICR mouse at 10 mg/kg, ip from 30 mins to 3 hrs by LC-MS/MS analysis; type: ADME, organism-based; design: dose 10 mg/kg, route intraperitoneal; settings: read-out: BPR
[26] = AUC (all) in Sprague-Dawley rat at 2 mg/kg, po; type: ADME, organism-based; design: dose 2 mg/kg, route oral; settings: plasma
[27] = target: Voltage-gated inwardly rectifying potassium channel KCNH2 (Homo sapiens, UniProt Q12809); assay: Inhibition of human ERG expressed in CHOK1 cells by patch clamp technique; type: cell-based, CHO-K1
Sequence of Voltage-gated inwardly rectifying potassium channel KCNH2 (Q12809 whole entry): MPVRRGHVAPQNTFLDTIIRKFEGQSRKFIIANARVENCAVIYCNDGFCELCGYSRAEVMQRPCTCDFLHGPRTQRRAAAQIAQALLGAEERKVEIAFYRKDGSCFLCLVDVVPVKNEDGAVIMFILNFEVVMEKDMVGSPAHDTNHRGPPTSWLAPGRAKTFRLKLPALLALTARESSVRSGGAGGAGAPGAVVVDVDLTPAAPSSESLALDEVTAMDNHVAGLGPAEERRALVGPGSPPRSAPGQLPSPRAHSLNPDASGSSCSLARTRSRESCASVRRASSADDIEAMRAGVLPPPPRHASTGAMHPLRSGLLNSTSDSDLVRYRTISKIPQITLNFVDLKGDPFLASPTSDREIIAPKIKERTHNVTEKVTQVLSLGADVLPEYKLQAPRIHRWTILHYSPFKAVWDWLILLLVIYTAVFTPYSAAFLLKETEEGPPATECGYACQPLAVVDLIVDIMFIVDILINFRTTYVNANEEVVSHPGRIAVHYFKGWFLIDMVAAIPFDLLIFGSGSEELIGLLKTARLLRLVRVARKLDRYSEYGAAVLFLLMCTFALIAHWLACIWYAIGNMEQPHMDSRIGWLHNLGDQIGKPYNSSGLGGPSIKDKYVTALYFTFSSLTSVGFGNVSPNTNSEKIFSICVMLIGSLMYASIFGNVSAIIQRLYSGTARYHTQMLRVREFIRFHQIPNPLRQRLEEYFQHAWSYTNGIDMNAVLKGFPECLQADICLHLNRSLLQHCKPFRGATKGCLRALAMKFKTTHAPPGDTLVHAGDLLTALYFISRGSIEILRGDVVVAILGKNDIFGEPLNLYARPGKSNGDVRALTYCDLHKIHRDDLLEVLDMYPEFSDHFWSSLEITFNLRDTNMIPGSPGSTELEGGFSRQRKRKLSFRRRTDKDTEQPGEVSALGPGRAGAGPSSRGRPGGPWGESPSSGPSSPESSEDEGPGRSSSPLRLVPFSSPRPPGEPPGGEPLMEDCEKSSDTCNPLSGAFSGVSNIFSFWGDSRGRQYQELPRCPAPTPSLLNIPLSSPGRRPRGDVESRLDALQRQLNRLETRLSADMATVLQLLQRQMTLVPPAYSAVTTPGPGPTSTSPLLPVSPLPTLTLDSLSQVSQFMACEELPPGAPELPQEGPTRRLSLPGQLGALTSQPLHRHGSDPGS

T2 sequence (Q01959 whole entry): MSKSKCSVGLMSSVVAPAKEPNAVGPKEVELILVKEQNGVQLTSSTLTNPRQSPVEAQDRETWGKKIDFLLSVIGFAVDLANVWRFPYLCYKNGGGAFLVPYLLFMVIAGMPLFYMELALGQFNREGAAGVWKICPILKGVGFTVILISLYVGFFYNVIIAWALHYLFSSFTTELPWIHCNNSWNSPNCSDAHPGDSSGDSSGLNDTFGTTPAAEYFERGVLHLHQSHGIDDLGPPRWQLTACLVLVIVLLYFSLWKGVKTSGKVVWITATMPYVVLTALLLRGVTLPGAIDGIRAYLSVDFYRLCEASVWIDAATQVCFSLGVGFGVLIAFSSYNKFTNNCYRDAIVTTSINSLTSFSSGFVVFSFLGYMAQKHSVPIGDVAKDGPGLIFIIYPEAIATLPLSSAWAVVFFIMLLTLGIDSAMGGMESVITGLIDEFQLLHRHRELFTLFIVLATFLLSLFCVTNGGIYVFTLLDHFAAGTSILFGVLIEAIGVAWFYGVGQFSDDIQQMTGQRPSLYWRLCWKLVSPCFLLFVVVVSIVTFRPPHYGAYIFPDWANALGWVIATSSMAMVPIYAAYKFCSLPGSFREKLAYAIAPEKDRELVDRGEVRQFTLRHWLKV
T3 sequence (P23975 whole entry): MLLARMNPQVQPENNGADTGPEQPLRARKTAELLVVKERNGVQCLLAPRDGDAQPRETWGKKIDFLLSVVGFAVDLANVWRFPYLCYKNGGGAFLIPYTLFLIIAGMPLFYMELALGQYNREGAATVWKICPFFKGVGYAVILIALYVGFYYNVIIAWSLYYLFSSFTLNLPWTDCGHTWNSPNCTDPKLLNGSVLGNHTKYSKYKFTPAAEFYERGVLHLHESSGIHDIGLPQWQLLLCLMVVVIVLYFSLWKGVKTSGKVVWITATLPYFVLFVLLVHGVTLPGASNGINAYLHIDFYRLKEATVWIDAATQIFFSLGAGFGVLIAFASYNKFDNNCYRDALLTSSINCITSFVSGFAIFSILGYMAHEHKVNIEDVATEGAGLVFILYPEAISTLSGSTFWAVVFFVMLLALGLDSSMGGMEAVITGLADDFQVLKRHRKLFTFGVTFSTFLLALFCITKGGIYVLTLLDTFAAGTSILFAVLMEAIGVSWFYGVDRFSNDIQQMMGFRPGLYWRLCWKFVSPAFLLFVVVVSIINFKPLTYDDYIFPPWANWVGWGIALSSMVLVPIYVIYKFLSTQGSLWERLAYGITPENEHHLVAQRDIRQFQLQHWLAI
Sequence of CYP2D6 (P10635 whole entry): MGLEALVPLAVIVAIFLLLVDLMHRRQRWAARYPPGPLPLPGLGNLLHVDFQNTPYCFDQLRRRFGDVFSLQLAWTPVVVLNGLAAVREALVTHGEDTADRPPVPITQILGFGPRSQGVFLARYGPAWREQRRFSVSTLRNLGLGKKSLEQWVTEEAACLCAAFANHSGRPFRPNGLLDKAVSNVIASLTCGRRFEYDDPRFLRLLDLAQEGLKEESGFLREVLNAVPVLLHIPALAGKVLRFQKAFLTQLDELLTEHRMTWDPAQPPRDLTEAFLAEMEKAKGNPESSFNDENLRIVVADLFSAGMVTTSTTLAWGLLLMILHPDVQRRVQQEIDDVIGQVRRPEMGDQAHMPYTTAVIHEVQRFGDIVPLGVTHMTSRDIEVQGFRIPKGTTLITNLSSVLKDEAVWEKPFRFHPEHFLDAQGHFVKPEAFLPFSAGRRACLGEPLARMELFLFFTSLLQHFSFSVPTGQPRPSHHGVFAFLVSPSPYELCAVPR
Sequence of CYP3A4 (P08684 whole entry): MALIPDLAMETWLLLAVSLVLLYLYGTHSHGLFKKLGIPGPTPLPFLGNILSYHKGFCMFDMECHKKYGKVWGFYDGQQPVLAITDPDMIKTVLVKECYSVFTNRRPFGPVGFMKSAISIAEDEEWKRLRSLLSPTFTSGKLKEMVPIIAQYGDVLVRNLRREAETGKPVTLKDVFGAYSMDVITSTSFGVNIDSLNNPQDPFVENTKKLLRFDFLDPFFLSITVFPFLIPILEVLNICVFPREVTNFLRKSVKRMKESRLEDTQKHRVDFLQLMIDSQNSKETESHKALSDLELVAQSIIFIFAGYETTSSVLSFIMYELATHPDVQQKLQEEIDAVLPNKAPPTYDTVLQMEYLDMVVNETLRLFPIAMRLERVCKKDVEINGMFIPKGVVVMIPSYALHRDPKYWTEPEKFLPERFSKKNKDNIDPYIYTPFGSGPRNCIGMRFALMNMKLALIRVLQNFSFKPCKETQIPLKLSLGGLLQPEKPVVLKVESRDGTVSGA

CCOC(c1ccccc1)C1CNC1 (centres undefined)
inhibition [1]: 4%
inhibition [2]: 3%
inhibition [3]: 4.5%

COC(c1ccc(Cl)c(Cl)c1)C1CNC1 (centres undefined)
inhibition [1]: 16%
inhibition [2]: 22%
inhibition [3]: 47%

OC(c1ccc(Cl)cc1)C1CNC1 (centres undefined)
inhibition [1]: 2%
inhibition [2]: 2.1%
inhibition [3]: 3.5%

Clc1ccc(OC(c2ccc3ccccc3c2)C2CNC2)cc1Cl (centres undefined)
inhibition [1]: 28%
IC50 [4]: 35 nM
IC50 [5]: 54 nM
IC50 [6]: 16 nM
inhibition at 5 min, 10 µM (CYP2D6): 25%
inhibition [2]: 68%
inhibition at 5 min, 10 µM (CYP3A4): 41%
inhibition [3]: 79%

Cl.c1ccc(OC(c2ccc3ccccc3c2)C2CNC2)cc1 (centres undefined)
Activity (Mus musculus [7]): Active
inhibition [1]: 64%
half-life [8]: 1.4 h
AUC (Rattus norvegicus [9]): 159.7 ng·h/mL
F (Rattus norvegicus [10]): 5.8%
AUC [11]: 153 ng·h/mL
IC50 [4]: 8.3 nM
CL/F [12]: 812 mL/min/kg
Vd/F [13]: 241 L/kg
IC50 [5]: 35 nM
Cmax [14]: 5.6 ng/mL
Tmax [15]: 1.3 h
AUC (Rattus norvegicus [16]): 41.7 ng·h/mL
Vz/F (Rattus norvegicus [17]): 13.1 L/kg
MRT last [18]: 1.73 h
Activity (Mus musculus [19]): Dose-dependent effect
IC50 [6]: 3.1 nM
half-life [20]: 3.3 h
inhibition at 5 min, 10 µM (CYP2D6): 16%
Stability (Liver microsomes): Stable
inhibition [2]: 64%
MRT last [21]: 2 h
inhibition at 5 min, 10 µM (CYP3A4): 12%
Cmax [22]: 112 ng/mL
inhibition [3]: 90%
Activity (Mus musculus [23]): Dose-dependent effect
CL/F [24]: 107 mL/min/kg
Kp [25]: 2.7
AUC [26]: 17.9 ng·h/mL

c1ccc(COC(c2ccccc2)C2CNC2)cc1 (centres undefined)
inhibition [1]: 12%
inhibition [2]: 2%
inhibition [3]: 9.4%

COc1ccc(C(CN(C)C)C2(O)CCCCC2)cc1 (centres undefined)
Activity (Mus musculus [7]): Active

Clc1ccc(C(OCc2ccccc2)C2CNC2)cc1Cl (centres undefined)
inhibition [1]: 12%
inhibition [2]: 12%
inhibition [3]: 30%

CCCOC(c1ccc(Cl)c(Cl)c1)C1CNC1 (centres undefined)
inhibition [1]: 39%
IC50 [4]: 44 nM
IC50 [5]: 32 nM
IC50 [6]: 10 nM
inhibition [2]: 74%
inhibition [3]: 87%

Fc1ccc(C(OCCN2CCN(CCCc3ccccc3)CC2)c2ccc(F)cc2)cc1
inhibition [1]: 1.9%
inhibition [3]: -5.9%

CCCOC(c1ccc2ccccc2c1)C1CNC1.Cl (centres undefined)
inhibition [1]: 77%
half-life [8]: 0.7 h
AUC (Rattus norvegicus [9]): 214.6 ng·h/mL
F (Rattus norvegicus [10]): 5.7%
AUC [11]: 211 ng·h/mL
IC50 [4]: 6.8 nM
CL/F [12]: 775 mL/min/kg
Vd/F [13]: 249 L/kg
IC50 [5]: 72 nM
Cmax [14]: 7.3 ng/mL
Tmax [15]: 1 h
AUC (Rattus norvegicus [16]): 49.4 ng·h/mL
IC50 [27]: 980 nM
Vz/F (Rattus norvegicus [17]): 4.8 L/kg
MRT last [18]: 0.9 h
IC50 [6]: 12 nM
half-life [20]: 4.8 h
Stability (Liver microsomes): Stable
inhibition [2]: 48%
MRT last [21]: 2.2 h
Cmax [22]: 198 ng/mL
inhibition [3]: 87%
CL/F [24]: 78.3 mL/min/kg
Kp [25]: 0.86
AUC [26]: 23.9 ng·h/mL

CCOC(c1ccc(Cl)cc1)C1CNC1 (centres undefined)
inhibition [1]: 4.6%
inhibition [2]: 7.3%
inhibition [3]: 10%

Clc1ccc(C(OCc2ccccc2)C2CNC2)cc1 (centres undefined)
inhibition [1]: 12%
inhibition [2]: 5.7%
inhibition [3]: 16%

OC(c1ccccc1)C1CNC1 (centres undefined)
inhibition [1]: 1.7%
inhibition [2]: 3.9%
inhibition [3]: 0.2%

Clc1ccc(C(Oc2ccccc2)C2CNC2)cc1Cl (centres undefined)
inhibition [1]: 16%
inhibition [2]: 58%
inhibition [3]: 89%

Fc1cc(C(Oc2ccccc2)C2CNC2)ccc1Cl (centres undefined)
inhibition [1]: 49%
IC50 [4]: 142 nM
IC50 [5]: 148 nM
IC50 [6]: 21 nM
inhibition [2]: 30%
inhibition [3]: 76%

Clc1ccc(C(Oc2ccccc2)C2CNC2)cc1 (centres undefined)
inhibition [1]: 22%
inhibition [2]: 36%
inhibition [3]: 68%

CNCCC(Oc1ccccc1OC)c1ccccc1 (centres undefined)
inhibition [1]: 9.9%
inhibition [2]: 9.8%

COC(c1ccccc1)C1CNC1 (centres undefined)
inhibition [1]: 3.3%
inhibition [2]: 2.2%
inhibition [3]: 1.5%

Fc1cc(C(Oc2ccccc2F)C2CNC2)ccc1Cl (centres undefined)
inhibition [1]: 41%
inhibition [2]: 29%
inhibition [3]: 81%

COC(c1ccc(Cl)cc1)C1CNC1 (centres undefined)
inhibition [1]: 3.9%
inhibition [2]: 2.6%
inhibition [3]: 7.7%

c1ccc(OC(c2ccccc2)C2CNC2)cc1 (centres undefined)
inhibition [1]: 25%
inhibition [2]: 9.3%
inhibition [3]: 18%

CCOC(c1ccc(Cl)c(Cl)c1)C1CNC1 (centres undefined)
inhibition [1]: 28%
inhibition [2]: 30%
inhibition [3]: 49%
